# Measured values reported in ChEMBL document CHEMBL1765016, “Indolylarylsulfones as HIV-1 non-nucleoside reverse transcriptase inhibitors: new cyclic substituents at indole-2-carboxamide” (J Med Chem, 2011).
# Target: Human immunodeficiency virus type 1 reverse transcriptase (Human immunodeficiency virus 1, UniProt Q72547)
# Assay: Inhibition of HIV1 wild type reverse transcriptase expressed in Escherichia coli assessed as incorporation of [3H]dTTP into poly(rA)/oligo(dT) by scintillation counting
# Settings: not given
# Method in brief: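 Template was poly(rA)/oligo(dT) 10:1 (0.3 μM 3′-OH ends) with 10 μM [³H]dTTP, at 37 °C. TCA-precipitable counts were taken on GF/C filters. IC₅₀ is 50% inhibition of RT activity.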
row,SMILES,IC50 [nM]
1,Cc1cc(C)cc(S(=O)(=O)c2c(C(=O)NCN3CCCCC3)[nH]c3ccc([N+](=O)[O-])cc23)c1,13
2,Cc1cc(C)cc(S(=O)(=O)c2c(C(=O)NCN3CCOCC3)[nH]c3ccc([N+](=O)[O-])cc23)c1,150
3,Cc1cc(C)cc(S(=O)(=O)c2c(C(=O)NCCN3CCCC3)[nH]c3ccc(Br)cc23)c1,65
4,Cc1cc(C)cc(S(=O)(=O)c2c(C(=O)NCc3ccccc3)[nH]c3ccc(Br)cc23)c1,1050
5,Cc1cc(C)cc(S(=O)(=O)c2c(C(=O)NCc3ccccc3)[nH]c3ccc(Cl)cc23)c1,21
6,Cc1cc(C)cc(S(=O)(=O)c2c(C(=O)NCCn3cccc3)[nH]c3ccc([N+](=O)[O-])cc23)c1,34

# Test system: Human immunodeficiency virus 1
# Assay: Antiviral activity against […] harboring reverse transcriptase K103N mutant infected in human MT-4 cells assessed as inhibition of virus-induced cytopathicity after 4 days by MTT assay
# Format: functional, organism-based
# Settings: Human immunodeficiency virus 1, MT4, 96 h
# Method in brief: (§1)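 MT-4 cells at 1 × 10⁵ cells/mL were infected with RT-mutant HIV-1 at a multiplicity of infection of 0.02. They were plated at once with serial compound dilutions (DMSO stocks of 50 mM or higher). […] Virus stocks had been titrated in MT-4 cells as CCID50.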
row,SMILES,EC50 [nM]
1,Cc1cc(C)cc(S(=O)(=O)c2c(C(=O)NCc3ccccc3)[nH]c3ccc(Br)cc23)c1,15
2,Cc1cc(C)cc(S(=O)(=O)c2c(C(=O)NCc3ccccc3)[nH]c3ccc(Cl)cc23)c1,11

# Test system: Human immunodeficiency virus 1
# Assay: Antiviral activity against HIV1 harboring reverse transcriptase Y181C mutant infected in human MT-4 cells assessed as inhibition of virus-induced cytopathicity after 4 days by MTT assay
# Format: functional, organism-based
# Settings: Human immunodeficiency virus 1, MT4, 96 h
# Method in brief: as §1
row,SMILES,EC50 [nM]
1,Cc1cc(C)cc(S(=O)(=O)c2c(C(=O)NCc3ccccc3)[nH]c3ccc(Br)cc23)c1,59
2,Cc1cc(C)cc(S(=O)(=O)c2c(C(=O)NCc3ccccc3)[nH]c3ccc(Cl)cc23)c1,46

# Test system: Human immunodeficiency virus 1
# Assay: Antiviral activity against wild type HIV1 3B infected in human CEM cells assessed as inhibition of virus-induced cytopathicity after 4 days by microscopic analysis
# Format: functional, organism-based
# Settings: Human immunodeficiency virus 1, 3B, CCRF-CEM, 96 h
# Method in brief: (§2)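 CEM cells (~3 × 10⁵ cells/mL) infected with ~100 CCID₅₀ virus per mL, seeded into wells with compound dilutions. Syncytia (giant cell) formation scored microscopically after 4 days at 37 °C. EC₅₀ is the concentration protecting cells by 50%. Values are means of two experiments in triplicate.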
row,SMILES,EC50 [nM]
1,Cc1cc(C)cc(S(=O)(=O)c2c(C(=O)NCN3CCCCC3)[nH]c3ccc([N+](=O)[O-])cc23)c1,3.1
2,Cc1cc(C)cc(S(=O)(=O)c2c(C(=O)NCN3CCOCC3)[nH]c3ccc([N+](=O)[O-])cc23)c1,5.8
3,Cc1cc(C)cc(S(=O)(=O)c2c(C(=O)NCCN3CCCC3)[nH]c3ccc(Br)cc23)c1,16
4,Cc1cc(C)cc(S(=O)(=O)c2c(C(=O)NCc3ccccc3)[nH]c3ccc(Br)cc23)c1,5.7
5,Cc1cc(C)cc(S(=O)(=O)c2c(C(=O)NCc3ccccc3)[nH]c3ccc(Cl)cc23)c1,5.7
6,Cc1cc(C)cc(S(=O)(=O)c2c(C(=O)NCCn3cccc3)[nH]c3ccc([N+](=O)[O-])cc23)c1,6.9

# Target: Human immunodeficiency virus type 1 reverse transcriptase (Human immunodeficiency virus 1, UniProt Q72547, L100I)
# Assay: Inhibition of HIV1 reverse transcriptase L100I mutant expressed in Escherichia coli assessed as incorporation of [3H]dTTP into poly(rA)/oligo(dT) by scintillation counting
# Settings: not given
# Method in brief: (§3)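 The RT was recombinant p66(His)/p51 heterodimer, mutant form, expressed in E. coli. TCA-precipitable radioactivity on GF/C filters was read by scintillation. IC50 is the concentration giving 50% inhibition.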
row,SMILES,IC50 [nM]
1,Cc1cc(C)cc(S(=O)(=O)c2c(C(=O)NCN3CCCCC3)[nH]c3ccc([N+](=O)[O-])cc23)c1,10
2,Cc1cc(C)cc(S(=O)(=O)c2c(C(=O)NCN3CCOCC3)[nH]c3ccc([N+](=O)[O-])cc23)c1,99
3,Cc1cc(C)cc(S(=O)(=O)c2c(C(=O)NCCN3CCCC3)[nH]c3ccc(Br)cc23)c1,315
4,Cc1cc(C)cc(S(=O)(=O)c2c(C(=O)NCc3ccccc3)[nH]c3ccc(Br)cc23)c1,273
5,Cc1cc(C)cc(S(=O)(=O)c2c(C(=O)NCc3ccccc3)[nH]c3ccc(Cl)cc23)c1,15
6,Cc1cc(C)cc(S(=O)(=O)c2c(C(=O)NCCn3cccc3)[nH]c3ccc([N+](=O)[O-])cc23)c1,23

# Test system: not listed separately
# Assay: Selectivity index, CC50 for human CEM cells to IC50 for HIV1 3B
# Format: functional, CCRF-CEM
# Settings: not given
# Method in brief: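 Ratio of CC₅₀ (Coulter count, mock-infected CEM) to EC₅₀ (CEM, HIV-1 IIIB, microscopic syncytia scoring at day 4).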
row,SMILES,Selectivity Index
1,Cc1cc(C)cc(S(=O)(=O)c2c(C(=O)NCN3CCCCC3)[nH]c3ccc([N+](=O)[O-])cc23)c1,3871
2,Cc1cc(C)cc(S(=O)(=O)c2c(C(=O)NCN3CCOCC3)[nH]c3ccc([N+](=O)[O-])cc23)c1,7931
3,Cc1cc(C)cc(S(=O)(=O)c2c(C(=O)NCCN3CCCC3)[nH]c3ccc(Br)cc23)c1,351
4,Cc1cc(C)cc(S(=O)(=O)c2c(C(=O)NCc3ccccc3)[nH]c3ccc(Br)cc23)c1,30175
5,Cc1cc(C)cc(S(=O)(=O)c2c(C(=O)NCCn3cccc3)[nH]c3ccc([N+](=O)[O-])cc23)c1,32754

# Target: Human immunodeficiency virus type 1 reverse transcriptase (Human immunodeficiency virus 1, UniProt Q72547, Y181I)
# Assay: Inhibition of HIV1 reverse transcriptase Y181I mutant expressed in Escherichia coli assessed as incorporation of [3H]dTTP into poly(rA)/oligo(dT) by scintillation counting
# Settings: not given
# Method in brief: as §3
row,SMILES,IC50 [nM]
1,Cc1cc(C)cc(S(=O)(=O)c2c(C(=O)NCN3CCCCC3)[nH]c3ccc([N+](=O)[O-])cc23)c1,999
2,Cc1cc(C)cc(S(=O)(=O)c2c(C(=O)NCN3CCOCC3)[nH]c3ccc([N+](=O)[O-])cc23)c1,1600
3,Cc1cc(C)cc(S(=O)(=O)c2c(C(=O)NCCN3CCCC3)[nH]c3ccc(Br)cc23)c1,> 40000
4,Cc1cc(C)cc(S(=O)(=O)c2c(C(=O)NCc3ccccc3)[nH]c3ccc(Br)cc23)c1,> 40000
5,Cc1cc(C)cc(S(=O)(=O)c2c(C(=O)NCc3ccccc3)[nH]c3ccc(Cl)cc23)c1,> 40000
6,Cc1cc(C)cc(S(=O)(=O)c2c(C(=O)NCCn3cccc3)[nH]c3ccc([N+](=O)[O-])cc23)c1,> 40000

# Test system: not listed separately
# Assay: Cytotoxicity against human CEM cells by coulter counter analysis
# Format: cell-based
# Settings: CEM (CCRF-CEM) cells
# Method in brief: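 Mock-infected CEM cultures with compound, cell number counted by Coulter counter as percent of untreated control. CC₅₀ (50% reduction in proliferation) was read from plots against concentration. Values are means of two experiments in triplicate.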
row,SMILES,CC50 [nM]
1,Cc1cc(C)cc(S(=O)(=O)c2c(C(=O)NCN3CCCCC3)[nH]c3ccc([N+](=O)[O-])cc23)c1,12000
2,Cc1cc(C)cc(S(=O)(=O)c2c(C(=O)NCN3CCOCC3)[nH]c3ccc([N+](=O)[O-])cc23)c1,46000
3,Cc1cc(C)cc(S(=O)(=O)c2c(C(=O)NCCN3CCCC3)[nH]c3ccc(Br)cc23)c1,5600
4,Cc1cc(C)cc(S(=O)(=O)c2c(C(=O)NCc3ccccc3)[nH]c3ccc(Br)cc23)c1,172000
5,Cc1cc(C)cc(S(=O)(=O)c2c(C(=O)NCc3ccccc3)[nH]c3ccc(Cl)cc23)c1,244000
6,Cc1cc(C)cc(S(=O)(=O)c2c(C(=O)NCCn3cccc3)[nH]c3ccc([N+](=O)[O-])cc23)c1,226000

# Test system: Human immunodeficiency virus 1
# Assay: Antiviral activity against HIV1 harboring reverse transcriptase Y188L mutant infected in human MT-4 cells assessed as inhibition of virus-induced cytopathicity after 4 days by MTT assay
# Format: functional, organism-based
# Settings: Human immunodeficiency virus 1, MT4, 96 h
# Method in brief: as §1
row,SMILES,EC50 [nM]
1,Cc1cc(C)cc(S(=O)(=O)c2c(C(=O)NCc3ccccc3)[nH]c3ccc(Br)cc23)c1,≥ 450
2,Cc1cc(C)cc(S(=O)(=O)c2c(C(=O)NCc3ccccc3)[nH]c3ccc(Cl)cc23)c1,480

# Target: Human immunodeficiency virus type 1 reverse transcriptase (Human immunodeficiency virus 1, UniProt Q72547, K103N)
# Assay: Inhibition of HIV1 reverse transcriptase K103N mutant expressed in Escherichia coli assessed as incorporation of [3H]dTTP into poly(rA)/oligo(dT) by scintillation counting
# Settings: not given
# Method in brief: as §3
row,SMILES,IC50 [nM]
1,Cc1cc(C)cc(S(=O)(=O)c2c(C(=O)NCN3CCCCC3)[nH]c3ccc([N+](=O)[O-])cc23)c1,307
2,Cc1cc(C)cc(S(=O)(=O)c2c(C(=O)NCN3CCOCC3)[nH]c3ccc([N+](=O)[O-])cc23)c1,864
3,Cc1cc(C)cc(S(=O)(=O)c2c(C(=O)NCCN3CCCC3)[nH]c3ccc(Br)cc23)c1,697
4,Cc1cc(C)cc(S(=O)(=O)c2c(C(=O)NCc3ccccc3)[nH]c3ccc(Br)cc23)c1,1850
5,Cc1cc(C)cc(S(=O)(=O)c2c(C(=O)NCc3ccccc3)[nH]c3ccc(Cl)cc23)c1,> 40000
6,Cc1cc(C)cc(S(=O)(=O)c2c(C(=O)NCCn3cccc3)[nH]c3ccc([N+](=O)[O-])cc23)c1,272

# Test system: Human immunodeficiency virus 1
# Assay: Antiviral activity against HIV1 harboring reverse transcriptase E138K mutant infected in human MT-4 cells assessed as inhibition of virus-induced cytopathicity after 4 days by MTT assay
# Format: functional, organism-based
# Settings: Human immunodeficiency virus 1, MT4, 96 h
# Method in brief: as §1
row,SMILES,EC50 [nM]
1,Cc1cc(C)cc(S(=O)(=O)c2c(C(=O)NCc3ccccc3)[nH]c3ccc(Br)cc23)c1,51
2,Cc1cc(C)cc(S(=O)(=O)c2c(C(=O)NCc3ccccc3)[nH]c3ccc(Cl)cc23)c1,18

# Test system: Human immunodeficiency virus 2
# Assay: Antiviral activity against HIV2 isolate ROD infected in human CEM cells assessed as inhibition of virus-induced cytopathicity after 4 days by microscopic analysis
# Format: functional, organism-based
# Settings: Human immunodeficiency virus 2, ISOLATE ROD, CCRF-CEM, 96 h
# Method in brief: as §2
row,SMILES,EC50 [nM]
1,Cc1cc(C)cc(S(=O)(=O)c2c(C(=O)NCN3CCCCC3)[nH]c3ccc([N+](=O)[O-])cc23)c1,7500
2,Cc1cc(C)cc(S(=O)(=O)c2c(C(=O)NCN3CCOCC3)[nH]c3ccc([N+](=O)[O-])cc23)c1,≥ 10000
3,Cc1cc(C)cc(S(=O)(=O)c2c(C(=O)NCCN3CCCC3)[nH]c3ccc(Br)cc23)c1,> 2000
4,Cc1cc(C)cc(S(=O)(=O)c2c(C(=O)NCc3ccccc3)[nH]c3ccc(Br)cc23)c1,> 2000
5,Cc1cc(C)cc(S(=O)(=O)c2c(C(=O)NCc3ccccc3)[nH]c3ccc(Cl)cc23)c1,> 10000
6,Cc1cc(C)cc(S(=O)(=O)c2c(C(=O)NCCn3cccc3)[nH]c3ccc([N+](=O)[O-])cc23)c1,> 50000

# Test system: Human immunodeficiency virus 1
# Assay: Antiviral activity against wild type HIV1 3B infected in human MT-4 cells assessed as inhibition of virus-induced cytopathicity after 4 days by MTT assay
# Format: functional, organism-based
# Settings: Human immunodeficiency virus 1, 3B, MT4, 96 h
# Method in brief: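 MT-4 cells at 1 × 10⁵ cells/mL, infected at MOI 0.02 (virus titrated as CCID₅₀ in MT-4), dispensed immediately onto serial compound concentrations (DMSO stocks ≥50 mM). Viable cells counted by MTT after 4 days at 37 °C. EC₅₀ is the concentration giving 50% protection of cell viability. Values are means of at least three experiments.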
row,SMILES,EC50 [nM]
1,Cc1cc(C)cc(S(=O)(=O)c2c(C(=O)NCc3ccccc3)[nH]c3ccc(Br)cc23)c1,16
2,Cc1cc(C)cc(S(=O)(=O)c2c(C(=O)NCc3ccccc3)[nH]c3ccc(Cl)cc23)c1,11

# Test system: Human immunodeficiency virus 1
# Assay: Antiviral activity against HIV1 harboring reverse transcriptase L100I mutant infected in human MT-4 cells assessed as inhibition of virus-induced cytopathicity after 4 days by MTT assay
# Format: functional, organism-based
# Settings: Human immunodeficiency virus 1, MT4, 96 h
# Method in brief: as §1
row,SMILES,EC50 [nM]
1,Cc1cc(C)cc(S(=O)(=O)c2c(C(=O)NCc3ccccc3)[nH]c3ccc(Br)cc23)c1,11
2,Cc1cc(C)cc(S(=O)(=O)c2c(C(=O)NCc3ccccc3)[nH]c3ccc(Cl)cc23)c1,6.1
